Screening data (PubChem BioAssay)
The list is not random: actives were taken first. Their share in the collection is about 1.7%.
DNMT1 inh: inhibitors of human DNMT1; P26358; DNMT1 molecular beacon, Hinp1I cleavage, fluorescence; inhibition (reported as % activation of signal), % at 10 µM; hit rate 0.83% among 360,000; AID 588458; in the data active = inhibition above about 50%
SUMO1 PPI mod: alters human SUMO1 binding to SIM partners. P63165. SUMO1 binding to a labelled peptide, TR-FRET, 1 h. inhibition, % at 20 µM. hit rate 0.33% among 360,000. AID 602429; in the data active = inhibition above about 37%
Target sequence (P63165 whole entry, looked up): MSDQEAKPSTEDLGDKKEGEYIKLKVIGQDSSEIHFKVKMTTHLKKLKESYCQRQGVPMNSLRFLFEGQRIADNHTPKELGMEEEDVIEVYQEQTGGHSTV
Scp1 inh: blocks human Scp-1 phosphatase activity; inhibition, % at 20 µM; hit rate 0.88% among 340,000; Recombinant Scp1, phosphopeptide, malachite green phosphate absorbance; Q9GZU7;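 active = inhibition above about 50% at 20 µM, limit read from the data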;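 note: plate controls were DMSO wells with enzyme for no effect and wells lacking enzyme for full effect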
Target sequence (Q9GZU7 76-261 limits assumed): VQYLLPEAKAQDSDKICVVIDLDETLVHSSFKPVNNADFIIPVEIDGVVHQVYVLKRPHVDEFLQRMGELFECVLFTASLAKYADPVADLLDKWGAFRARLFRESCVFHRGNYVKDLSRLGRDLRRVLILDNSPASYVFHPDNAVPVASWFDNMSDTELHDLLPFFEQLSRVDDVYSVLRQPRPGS
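Assay system: SCP-1 catalytic fragment, aa 76-261 | Buffer or medium: Tris acetate buffer pH 5.5 with MgCl2 and Tween-20 | Compound: One concentration, 20 µM, with 1.0% DMSO | Also added: Phospho 17-mer peptide substrate | Signal: Absorbance at 630 nm | Incubation: 45 min enzyme reaction at room temperature | Measure: % inhibition of SCP-1 phosphate liberation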
LMPTP inh: blocks human LMPTP phosphatase; AID 651560; inhibition, % at 20 µM; P24666; hit rate 0.22% among 360,000; recombinant LMPTP-A, OMFP fluorogenic substrate, fluorescence intensity;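 active = compounds that cut the enzyme signal by at least half of the control window in the single-dose screen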;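 note: plate controls were DMSO wells with enzyme plus substrate for no effect and substrate without enzyme for full effect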
Target sequence (P24666 whole entry, looked up): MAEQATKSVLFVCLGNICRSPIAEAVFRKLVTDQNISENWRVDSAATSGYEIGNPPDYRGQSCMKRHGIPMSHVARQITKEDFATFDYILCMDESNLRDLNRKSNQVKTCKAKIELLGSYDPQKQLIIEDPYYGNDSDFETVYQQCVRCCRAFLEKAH
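Assay system: LMPTP-A enzyme. Input: 0.625 nM LMPTP-A final. Probe or stimulus: 400 µM OMFP. Compound dosing: single 20 µM dose. Schedule: 50 min dark incubation at room temperature. Detection: fluorescence intensity of OMFP turnover product. Read-out: percent inhibition versus substrate-only and uninhibited controls. Benchmarks: no-enzyme low control, uninhibited high control.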
STEP block: blocks human striatal-enriched tyrosine phosphatase. AID 588621. P54829. recombinant STEP, OMFP fluorogenic substrate, fluorescence. hit rate 0.25% among 360,000. inhibition, % at 20 µM;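 active = inhibition at 20 µM, scaled per plate between control wells, above about 37%, limit read from the data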;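 note: 0% = DMSO with enzyme and substrate and 100% = substrate only without enzyme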
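Measure: Control-normalized % inhibition with plate pattern correction | Test system: STEP phosphatase, cell-free reaction | Medium: pH 6.0 Bis-Tris with DTT and Tween 20 | Technique: Fluorescence, 480/540 nm | Times: Reaction 20 min, ambient temperature | Doses: Single compound dose of 20 µM, 1% DMSO final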
CASP6 VEID inh: inhibitors of human caspase-6; P55212; purified caspase-6, Z-VEID-R110 cleavage fluorescence; inhibition, % at 12.5 µM; hit rate 0.53% among 350,000;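 active = mean inhibition across replicates at least about 35%, with every replicate also reaching that limit, limit read from the data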;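 note: 0% = median of neutral control wells and 100% = no fluorescence left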
Scp1 confirm: confirmation of human Scp-1 phosphatase inhibitors; shares compounds with Scp1 inh; recombinant SCP-1 catalytic domain, phosphate release, malachite green absorbance; inhibition, % at 20 µM; hit rate 61% among 2,500; AID 540281;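 note: plate controls were DMSO with enzyme for no effect and buffer wells lacking enzyme for full effect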
MG interference: counter-screen for Scp-1 inhibitors: colorimetric interference | shares compounds with Scp1 inh | Colorimetric interference counterscreen, malachite green absorbance 630 nm | apparent inhibition (interference), % at 20 µM | 2,500 tested, under 10 active | AID 540313;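 note: compounds added after enzyme reaction finished so only phosphate colour detection is probed; plate controls were DMSO wells with completed Scp-1 reaction for no effect and substrate wells lacking enzyme for full effect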
An asterisk follows results filed as active; . = no result shown; + = active, no number.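 Rule for the calls, unless noted: active = inhibition of at least 30% at 20 µM; inactive = the rest.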

SMILES | DNMT1 inh | SUMO1 PPI mod | Scp1 inh | LMPTP inh | STEP block | CASP6 VEID inh | others
CC(=O)N1[C@@H]2Cn3c(ccc(-c4cncnc4)c3=O)[C@H]1[C@@H](C(=O)NC1Cc3ccccc3C1)[C@@H]2CO | . | . | . | . | . | -2.6
O=C(COC(=O)c1ccco1)NCc1ccco1 | -0.4 | 1.5 | 0.3 | -1.2 | -3.1 | .
Cc1ccc(-c2nn(-c3ccccc3)cc2C2CC(c3cccs3)=NN2C(=O)CCCC(=O)O)cc1 (stereo unspecified) | -8.0 | -11.1 | 89.1* | 1.3 | 28.7 | .
N/C(=N\NC(=O)c1ccc(F)cc1)c1cc2ccccc2oc1=O | -0.9 | -8.8 | -1.3 | -0.7 | -1.2 | -5.3
O=C(CCNC(=O)c1ccc([N+](=O)[O-])cc1)NNC(=O)c1ccncc1 | 1.0 | -28.1 | 50.3* | -2.0 | -0.9 | 2.4 | Scp1 confirm=6.4;MG interference=-3.8
CCCS(=O)(=O)c1c(S(=O)(=O)CCC)c2c(N)cccn2c1C(=O)c1ccc(Br)cc1 | -13.4 | 3.1 | -4.9 | 2.5 | -5.6 | .
CCOC(=O)c1cn(CC)c2cc3c(cc2c1=O)OCO3 | -2.2 | 8.3 | 64.3* | -0.2 | -1.4 | -1.0 | Scp1 confirm=-11.7;MG interference=-5.2
Cc1ccc(C(C)NC(=O)C2CCCC2)cc1C (stereo unspecified) | -3.8 | 2.2 | -0.6 | -2.5 | 2.4 | 0.9
Cc1ccc(S(=O)(=O)NN2C(=O)/C(=C/c3ccc(C(=O)O)cc3)SC2=S)cc1 | -0.2 | -13.4 | 63.7* | 1.9 | 3.0 | 14.9 | Scp1 confirm=4.5;MG interference=-11.5
Nc1ccc2nc(SCC(=O)Nc3ccc(N4CCOCC4)c(Cl)c3)sc2c1 | -9.9 | 4.4 | 97.4* | -0.3 | -3.1 | . | Scp1 confirm=-0.5;MG interference=-5.4
CCN1/C(=C/c2ccc3ccccc3[n+]2CCCS(=O)(=O)[O-])C=Cc2cc(C)ccc21 | -4.7 | -20.4 | 43.5 | 9.9 | 4.9 | 4.4
OC(c1cccc(Cl)c1)c1nc(-c2ccc(F)c(Cl)c2)cs1 (stereo unspecified) | -2.1 | 3.5 | . | 3.1 | -0.4 | 0.8
CN(C)CCCNc1c2ccccc2nc2ccccc12 | 48.1 | -67.8 | -4.4 | 43.9 | 2.4 | -12.7
CCN(CC)C1=CC2=CC(=C(C#N)C#N)CCC2CC1 (stereo unspecified) | + | 17.3 | 0.8 | 4.0 | -230.7 | -2.7
COC1=C/C(=C/c2c(N)n3c(nc2=O)sc2cc(S(C)(=O)=O)ccc23)C=CC1=O | 8.8 | -38.6 | -5.4 | 1.1 | 1.0 | 10.7
Oc1cc(Nc2ccncc2)cc2cccnc12 | -3.8 | -31.7 | -14.5 | 56.4* | 2.9 | -13.5
Cc1nn(CCc2nn[nH]n2)c2nc(-c3ccc(Br)cc3)cc(C(F)(F)F)c12 | -1.0 | 3.8 | 53.4* | -0.1 | 26.4 | 12.5 | Scp1 confirm=24.3;MG interference=-15.0
CNC(=O)CSc1nc(SC)ns1 | 3.5 | -0.6 | -4.9 | -0.8 | 0.6 | -1.1
O=C(NCCc1ccccc1)c1ccc(-c2ccccc2C(F)(F)F)o1 | . | . | 96.8* | . | . | 3.5 | Scp1 confirm=20.1;MG interference=-27.2
Cc1ccc(NS(=O)(=O)N2CCOCC2)cc1Cl | 0.2 | 4.1 | 1.1 | -0.1 | -1.8 | -0.3
N=C1C(c2nc(-c3cccc([N+](=O)[O-])c3)cs2)=C(O)CN1NC(=O)c1ccco1 | -3.3 | -7.3 | 68.5* | 47.7 | 10.4 | 1.0 | Scp1 confirm=-9.3;MG interference=-15.1
CC(C)(C)OC(=O)N1CCCC1C(=O)NCCc1ccccc1 (stereo unspecified) | 1.9 | -4.0 | 96.7* | -3.1 | -1.8 | . | Scp1 confirm=-4.4;MG interference=-4.9
COc1cccc(NS(=O)(=O)c2ccc3c(c2)CCCN3C(C)=O)c1 | 1.3 | -5.0 | -7.7 | -0.4 | -2.5 | 4.4
CSCC[C@H](NC(=O)c1cccc(S(=O)(=O)N2CCCCC2)c1)c1nc2ccccc2[nH]1 | 2.4 | -1.1 | 58.7* | -0.9 | -0.3 | -1.7 | Scp1 confirm=2.9;MG interference=-5.4
CCc1cc(C(=O)OC)c(NC(=O)CCC(=O)O)s1 | -1.8 | -0.2 | 62.2* | -1.7 | 1.7 | . | Scp1 confirm=-10.2;MG interference=-10.9
CCN1CCN(c2ccc(NC(=O)c3cc4ccccc4cc3OC)cc2C)CC1 | 1.8 | -21.1 | 64.6* | 0.2 | -4.7 | -11.0 | Scp1 confirm=-22.5;MG interference=-16.4
COc1ccc(OC)c(S(=O)(=O)N2CCC(C(=O)NCC3CCCO3)CC2)c1 (stereo unspecified) | 3.1 | 11.5 | 91.7* | -2.0 | -2.3 | . | Scp1 confirm=-12.0;MG interference=-8.7
C[C@H](CO)N1C[C@H](C)[C@@H](CN(C)Cc2ccncc2)Oc2c(NS(=O)(=O)c3cn(C)cn3)cccc2C1=O | 3.5 | -0.2 | 57.1* | -0.7 | -0.3 | -2.2 | Scp1 confirm=3.9;MG interference=-9.3
